What was measured:
[1] = system: Vero; test: (§1) Cytotoxicity against African green monkey Vero cells assessed as reduction in cell viability incubated for 24 hrs by MTT assay; assay type: toxicity, cell-based; details: chlorocebus sabaeus, vero, 24 h
Method in brief: (§2)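 Viability of non-infected or infected cells (Vero CCL-81 or MDCK CCL-34) measured by MTT; CC50 calculated by nonlinear regression.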

[2] = system: SARS-CoV-2; test: (§3) Antiviral activity against SARS-CoV-2 (hCoV-19/Korea/KCDC-06/2020) infected in African green monkey Vero cells preincubated with cells for 24 hrs followed by viral infection and measured after 24 hrs by DAPI-staining based fluorescence assay; assay type: functional, organism-based; details: Severe acute respiratory syndrome coronavirus 2, hCoV-19/Korea/KCDC-06/2020, Vero
[3] = system: Influenza A virus; test: (§4) Antiviral activity against Influenza A virus A/Puerto Rico/8/34 (H1N1) infected in MDCK cells assessed as reduction in virus-induced cytopathic effect pre-infected with cells for 1 hrs followed by compound addition and measured after 3 days by fluorescein diacetate-based cell viability assay; assay type: functional, organism-based
[4] = system: MDCK; test: (§5) Cytotoxicity against MDCK cells assessed as reduction in cell viability measured for 48 hrs by MTT assay; assay type: toxicity, cell-based, Canis lupus familiaris; details: dog, mdck, 48 h; method in brief: as §2
[5] = system: Influenza A virus; test: (§6) Antiviral activity against Influenza A virus A/Hong Kong/8/68 (H3N2) infected in MDCK cells assessed as reduction in virus-induced cytopathic effect pre-infected with cells for 1 hrs followed by compound addition and measured after 3 days by fluorescein diacetate-based cell viability assay; assay type: functional, organism-based
[6] = system: Influenza B virus; test: (§7) Antiviral activity against Influenza B virus B/Lee/40 infected in MDCK cells assessed as reduction in virus-induced cytopathic effect pre-infected with cells for 1 hrs followed by compound addition and measured after 3 days by fluorescein diacetate-based cell viability assay; assay type: functional, organism-based; details: B/Lee/40, MDCK
[7] = system: dengue virus type 2; test: Antiviral activity against Dengue virus 2 infected in hamster BHK-21 cells incubated for 48 hrs by renilla luciferase based assay; assay type: functional, organism-based; details: BHK-21, 48 h
Method in brief: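 DENV-2 replicon-bearing BHK-21 cells (DENV2-BHK); replication read out with a Renilla luciferase assay system; EC50 calculated by nonlinear regression.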

[8] = (§8) Cytotoxicity against hamster BHK-21 cells incubated for 4 days by MTS assay; assay type: toxicity, cell-based, Mesocricetus auratus; details: BHK-21 cells, time 4 day
[9] = system: BHK-21; test: as §8; assay type: toxicity, cell-based, Mesocricetus auratus; details: bhk-21, 96 h, time 4 day
[10] = as §5; assay type: toxicity, cell-based, Canis lupus familiaris; details: dog, MDCK cells; method in brief: as §2
[11] = as §1; assay type: toxicity, cell-based; details: chlorocebus sabaeus, Vero cells; method in brief: as §2
[12] = system: SARS-CoV-2; test: as §3, with “Potency index, ratio of beta-D-N4-hydroxycytidine EC50 to test compound EC50 for antiviral activity against antiviral” for “Antiviral”; assay type: functional, Severe acute respiratory syndrome coronavirus 2; details: time 48 hrs
[13] = system: SARS-CoV-2; test: as §3, with “Potency index, ratio of MK-4482 EC50 to test compound EC50 for antiviral activity against antiviral” for “Antiviral”; assay type: functional, Severe acute respiratory syndrome coronavirus 2; details: time 48 hrs
[14] = system: Influenza B virus; test: as §7, with “Potency index, ratio of MK-4482 EC50 to test compound EC50 for antiviral” for “Antiviral”; assay type: functional; details: time 3 day
[15] = system: dengue virus type 2; test: Potency index, ratio of MK-4482 EC50 to test compound EC50 for antiviral activity against Dengue virus 2 infected in hamster BHK-21 cells incubated for 48 hrs by renilla luciferase based assay; assay type: functional
[16] = system: SARS-CoV-2; test: as §3, with “Potency index, ratio of remdesivir EC50 to test compound EC50 for antiviral” for “Antiviral”; assay type: functional, Severe acute respiratory syndrome coronavirus 2; details: time 48 hrs
[17] = system: Influenza A virus; test: as §4, with “Potency index, ratio of ribavirin EC50 to test compound EC50 for antiviral” for “Antiviral”; assay type: functional; details: time 3 day
[18] = system: Influenza A virus; test: as §6, with “Potency index, ratio of ribavirin EC50 to test compound EC50 for antiviral” for “Antiviral”; assay type: functional; details: time 3 day
[19] = system: Influenza B virus; test: as §7, with “Potency index, ratio of ribavirin EC50 to test compound EC50 for antiviral” for “Antiviral”; assay type: functional; details: time 3 day
[20] = system: dengue virus type 2; test: Potency index, ratio of […] for antiviral activity against Dengue virus 2 infected in hamster BHK-21 cells incubated for 48 hrs by renilla luciferase based assay; assay type: functional
[21] = system: Influenza B virus; test: as §7, with “Potency index, ratio of T-705 EC50 to test compound EC50 for antiviral” for “Antiviral”; assay type: functional; details: time 3 day

SMILES | CC50 [1] [µM] | EC50 [2] [µM] | EC50 [3] [µM] | CC50 [4] [µM] | EC50 [5] [µM] | EC50 [6] [µM] | EC50 [7] [µM] | CC50 at 96 h [8] [µM] | further results
CCOC(=O)[C@H](Cc1ccccc1)Nc1ccn([C@@H]2O[C@H](CO)[C@@H](O)[C@H]2O)c(=O)n1 | > 100 | > 100 | > 100 | > 100 | > 100 | > 100 | 100 | 100 | –
CCOC(=O)[C@H](CC(C)C)Nc1ccn([C@@H]2O[C@H](CO)[C@@H](O)[C@H]2O)c(=O)n1 | > 100 | > 100 | > 100 | > 100 | > 100 | > 100 | 100 | 100 | –
O=c1nc(NO)ccn1[C@@H]1O[C@H](CO)[C@@H](O)[C@H]1O [N-HYDROXYCYTIDINE] | 16.5 | > 16.5 | 1.7 | > 100 | 2.3 | < 1.2 | 2.84 | – | CC50 [9]: 5.75 µM
NC(=O)c1ncn([C@@H]2O[C@H](CO)[C@@H](O)[C@H]2O)n1 [RIBAVIRIN] | – | – | – | – | – | 33.3 | 1.16 | – | CC50 at 48 h [10]: > 100 µM; CC50 [9]: 5.46 µM
CCOC(=O)CNc1ccn([C@@H]2O[C@H](CO)[C@@H](O)[C@H]2O)c(=O)n1 | > 100 | > 100 | > 100 | > 100 | > 100 | > 100 | 100 | 100 | –
CCC(CC)COC(=O)[C@H](C)N[P@](=O)(OC[C@H]1O[C@@](C#N)(c2ccc3c(N)ncnn23)[C@H](O)[C@@H]1O)Oc1ccccc1 | – | – | – | – | – | – | – | – | CC50 at 24 h [11]: > 100 µM
NC12CC3CC(CC(C3)C1)C2 [AMANTADINE] | – | – | > 100 | – | 6.4 | > 100 | – | – | –
NC(=O)c1nc(F)cnc1O | – | – | 3.2 | – | 8.5 | 7.6 | – | – | –
O=c1nc(NCCO)ccn1[C@@H]1O[C@H](CO)[C@@H](O)[C@H]1O | – | > 100 | > 100 | – | > 100 | > 100 | 100 | 100 | CC50 at 24 h [11]: > 100 µM; CC50 at 48 h [10]: > 100 µM
CC(C)C(=O)OC[C@H]1O[C@@H](n2ccc(NO)nc2=O)[C@H](O)[C@@H]1O [MOLNUPIRAVIR] | – | 11.8 | 6.6 | – | 6 | 23.8 | 23.4 | – | CC50 [9]: 42.2 µM
NNc1ccn([C@@H]2O[C@H](CO)[C@@H](O)[C@H]2O)c(=O)n1 | > 100 | > 100 | > 100 | > 100 | > 100 | > 100 | 100 | 100 | –
CCOC(=O)[C@H](C)Nc1ccn([C@@H]2O[C@H](CO)[C@@H](O)[C@H]2O)c(=O)n1 | > 100 | > 100 | > 100 | > 100 | > 100 | > 100 | 100 | 100 | –
CC(C)(C)OC(=O)NNc1ccn([C@@H]2O[C@H](CO)[C@@H](O)[C@H]2O)c(=O)n1 | > 100 | > 100 | > 100 | > 100 | > 100 | > 100 | 100 | 100 | –
CC(C)C(=O)ONc1ccn([C@@H]2O[C@H](CO)[C@@H](O)[C@H]2O)c(=O)n1 | – | 3.5 | 5.8 | – | 7.3 | 3.4 | 3.95 | – | CC50 [9]: 10.8 µM; Ratio EC50 [12]: >4.7; Ratio EC50 [13]: 3.4; Ratio EC50 [14]: 7; Ratio EC50 [15]: 5.9; Ratio EC50 [16]: 3; Ratio EC50 [17]: 6; Ratio EC50 [18]: 5; Ratio EC50 [19]: 10; Ratio EC50 [20]: 3; Ratio EC50 [21]: 2

— ChEMBL document CHEMBL5252569, “Synthesis and biological evaluation of new β-D-N4-hydroxycytidine analogs against SARS-CoV-2, influenza viruses and DENV-2” (Bioorg Med Chem Lett, 2023)
